Among the data in ChEMBL document CHEMBL1833801, “Natural daucane sesquiterpenes with antiproliferative and proapoptotic activity against human tumor cells” (Bioorg Med Chem, 2011) are Activity and IC50 values, retold here.

What is called IC50 is the concentration at which inhibition is half-maximal. A low value points to inhibition by little substance.

The test system of experiment [1] is Jurkat. In words: Cell cycle arrest in human Jurkat cells assessed as decrease in S phase phase after 48 hrs using propidium iodide staining by flow cytometry. It counts as functional, cell-based. In short, it runs like this:
(§1)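 Exponentially growing Jurkat cells, 2.5×10^5, exposed to 1.25–100 µM for 48 h. Cells fixed in ice-cold 70% ethanol, lysed in buffer with RNase A and 0.1% Triton X-100, stained with propidium iodide. Cell-cycle phases read by flow cytometry. Mean ± SEM of three independent experiments; two-sided Student's t test against control.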

The subject of experiment [2] is K562. In words: Cytotoxicity against human K562 cells after 72 hrs by MTT assay. In kind it is functional, cell-based. As to conditions: K562, 72 h. A general note: Tetrazolium dyes change colour on reduction, which living cells bring about.
Experiment [3] relates to Jurkat. In words: Cytotoxicity against human Jurkat cells assessed as cell viability at 25 uM after 48 hrs by MTT assay in presence of 100 uM pan-caspase inhibitor z-VAD. In kind it is functional. Summed up: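 Jurkat cells exposed to compound for 48 h with or without 100 µM of the pan-caspase inhibitor z-VAD.fmk. Percent viability read by MTT. Mean ± SEM.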
A short description of experiment [4]: Cytotoxicity against human RS4:11 cells after 72 hrs by MTT assay. It counts as functional, cell-based. To be noted: RS4-11, 72 h.
Experiment [5] concerns Jurkat. In words: Cell cycle arrest in human Jurkat cells assessed as accumulation at G2/M phase after 48 hrs using propidium iodide staining by flow cytometry. In kind it is functional, cell-based. In short, it runs like this: as §1
For orientation: A flow cytometer gives signals particle by particle.

For experiment [6], the system named is Jurkat. In words: Induction of apoptosis in human Jurkat cells assessed as increase in early apoptotic cells after 24 hrs by FITC-conjugated annexin V and propidium iodide staining-based flow cytometry. In kind it is functional, cell-based. Summed up:
(§2)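 Jurkat cells exposed for 24 and 48 h, over a range of 1.25–100 µM, then co-stained with Annexin-V-FITC and propidium iodide. Read by flow cytometry, excitation 488 nm, emission 525 and 585 nm. Quadrants scored as A+/PI− (early apoptotic) and A+/PI+ (late apoptotic), compared with untreated cells. Mean ± SEM of three independent experiments.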

Experiment [7] can be described thus: Cytotoxicity against human SEM cells after 72 hrs by MTT assay. It counts as functional, cell-based.
In experiment [8] the test system is Jurkat. In words: Cell cycle arrest in human Jurkat cells assessed as decrease in G1 phase phase after 48 hrs using propidium iodide staining by flow cytometry. It counts as functional, cell-based. Summed up:
as §1

The subject of experiment [9] is Jurkat. In words: Induction of apoptosis in human Jurkat cells assessed as DNA fragmentation at 12.5 to 50 uM after 48 hrs by agarose gel electrophoresis. It counts as functional, cell-based. In short, it runs like this: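 Genomic DNA taken from treated Jurkat cells by salting out after 48 h. 1 µg run on 1.5% agarose in TAE at 50 V for 6 h. Gel stained with ethidium bromide and imaged under UV light.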

The subject of experiment [10] is Jurkat. In words: Induction of apoptosis in human Jurkat cells assessed as increase in late apoptotic cells after 48 hrs by FITC-conjugated annexin V and propidium iodide staining-based flow cytometry. It counts as functional, cell-based. In short, it runs like this:
as §2

Experiment [11] relates to A549. In words: Cytotoxicity against human A549 cells after 72 hrs by MTT assay. It counts as functional, cell-based. To be noted: A549, 72 h.
The test system of experiment [12] is HeLa. In words: Cytotoxicity against human HeLa cells after 72 hrs by MTT assay. It counts as functional, cell-based.
For experiment [13], the system named is PBL. In words: Cytotoxicity against PHA-stimulated human PBL after 72 hrs by MTT assay. In kind it is cell-based. In short, it runs like this:
(§3)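 PBL from healthy donors separated on a density gradient, washed, held at 1.0×10^6 cells/mL in RPMI-1640 with 10% FCS overnight. Non-adherent cells resuspended at 5×10^5 cells/mL. Stimulated cultures received 2.5 µg/mL PHA; resting cultures had none. Compound at several concentrations for 72 h, viability by MTT, IC50 taken. Mean ± SEM of three experiments.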

Experiment [14] has as its system HL-60. In words: Cytotoxicity against human HL60 cells after 72 hrs by MTT assay. It counts as functional, cell-based. As to conditions: HL-60, 72 h.
The subject of experiment [15] is PBL. In words: Cytotoxicity against human PBL after 72 hrs by MTT assay. It counts as cell-based. Summed up:
as §3

Experiment [16] deals with Jurkat. In words: Cytotoxicity against human Jurkat cells after 72 hrs by MTT assay. In kind it is functional, cell-based.

Active and inactive are the calls of the source. The rule behind the calls is not given here.

`C/C=C(/C)C(=O)O[C@H]1CC(C)=C[C@@H](OC(=O)/C(C)=C\C)[C@@]2(C)CC[C@@](O)(C(C)C)[C@H]12`: the result in experiment [1], in experiment [8], in [9] and in experiment [10] was Active. Besides, the IC50 in experiment [2] was found to be 26.5 µM; in experiment [4], 1.7 µM; in experiment [7], 2.4 µM; in experiment [11] it was 2.8 µM; in experiment [12] it was 4.4 µM; in experiment [13], 13.7 µM. Besides, the figures for the IC50 in [14], in [15] and in experiment [16] were 2.6 µM, 22.6 µM and 7.7 µM, respectively. The Activity in [3] was 19%; in experiment [5], “Dose-dependent effect”; in [6], “Dose-dependent effect”.
